# Shown are actives, neighbours in structure and some others; about 3% of the full set was active somewhere.
# PLCg1 inh – blocks human PLC-gamma1 enzyme activity. inhibition, % at 12.2 µM. P19174. purified PLC-gamma1, fluorogenic substrate, fluorescence. 370,000 compounds, 0.84% hits; in the data active = inhibition above about 9.5%
# proKLK7 act – activators of human kallikrein-7 zymogen; 370,000 compounds, 0.9% hits; purified proKLK7, EDANS-DABCYL substrate fluorescence; 100% is mature enzyme control, 0% vehicle; P49862; activation, % at 7 µM;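 active = activation above the mean of all tested compounds plus 3 SD, computed per campaign excluding outliers beyond control limits, cut at about 13% in these data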
# PLC-beta3 inh – blocks human PLC-beta3 enzyme activity. Q01970. Purified PLC-beta3, fluorogenic substrate, fluorescence. inhibition, % at 12.2 µM. 370,000 compounds, 0.18% hits. AID 720704;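 also: 0% = median of compound wells on plate and 100% = full blocker control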
# CendR NRP1 mod – modulators of CendR peptide binding to human neuropilin-1 | 360,000 compounds, 0.85% hits | inhibition, % at 25 µM | O14786 | FAM-RPARPAR peptide binding to NRP-1, fluorescence polarization;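 active = inhibition or corrected inhibition above about 18%, plus a signal ratio from 0.5 to 1.5, limit read from the data, passing the limit was not always enough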
# DDE Tn7 FP inh – disrupts Tn7 cyclic peptide binding to fibrin D-Dimer-E complex; P02675; FP displacement of FITC-Tn7 peptide from fibrin DD(E); 0% = median of compound wells per plate; inhibition, % at 8.3 µM; 370,000 compounds, 0.13% hits; AID 720508;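 active = inhibition above the mean of compounds falling within the control limits plus 3 SD of them, cut at about 14% in these data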;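 also: 0% = plate median of compound wells and 100% = 10 µM Aha-Tn7 peptide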
#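 Assay system: human fibrin DD(E). Input: DD(E) 2 µM final. Medium: Tris buffer with calcium and detergent, pH 7.8. Compound dosing: single point at 8.3 µM. Timing: 10 min plus 3 h, room temperature. Technique: fluorescence polarization of the labelled Tn7 tracer. Read-out: percent inhibition. Replicates: singlicate testing.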
# DDE Tn6 FP inh – DD(E)-Tn6 binding inhibition, primary FP screen; P02675; Fibrin DD(E) TRITC-Tn6 fluorescence polarization displacement; inhibition, % at 8.3 µM; 370,000 compounds, 0.21% hits;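 active = inhibition above a per-campaign cutoff: mean of compounds within control limits plus 3 SD, cut at about 15% in these data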;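 also: 0% = median of all compound wells on the plate and 100% = blocking peptide control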
# PLCg1 ctr – counter-screen for PLC-beta3 inhibitors: inhibitors of human PLC-gamma1; purified PLC-gamma1, fluorogenic substrate, fluorescence; inhibition, % at 12.3 µM; AID 743258; shares compounds with PLCg1 inh; 3,300 compounds, 3.1% hits; in the data active = inhibition above about 9.5%
# PLCbeta3 conf – human PLC-beta3 inhibition, confirmation | inhibition, % at 12.3 µM | AID 743261 | shares compounds with PLCg1 inh | purified PLC-beta3, fluorogenic substrate fluorescence | 3,300 compounds, 1% hits
# Active calls of the source: *; . = not tested or not shown. Rule as the data show it, unless noted: active = inhibition above about 11%; inactive = the rest.
SMILES,PLCg1 inh,proKLK7 act,PLC-beta3 inh,CendR NRP1 mod,DDE Tn7 FP inh,DDE Tn6 FP inh,PLCg1 ctr,PLCbeta3 conf
Cc1ccc(N(C)S(=O)(=O)c2cccc(C(=O)N3CCN(Cc4ccccc4)CC3)c2)cc1,10.8*,0.8,-4.4,2.7,-5.0,4.1,1.9,2.2
COc1ccc(OC)c(NC(=O)CCNS(=O)(=O)c2ccc3c(c2)oc(=O)n3C)c1,5.8,0.2,12.4*,-0.8,7.1,-1.4,-3.1,-1.8
COC(=O)C1CN(Cc2cn(CCOC(C)=O)nn2)CCS(=O)(=O)N1Cc1ccc(Cl)cc1 (configuration not stated),1.2,0.7,0.0,.,1.8,0.7,.,.
CCCCNc1c(-c2cccc(-c3cc(C(C)=O)cs3)c2)nc2ccc(C)cn12,9.7*,-0.3,2.1,-2.9,3.5,-3.4,-5.0,-11.3
Nn1c(SCC(=O)Nc2nccs2)nnc1-c1cc(-c2ccc(Cl)cc2)n[nH]1,2.4,-0.3,1.8,.,-12.0,-5.5,.,.
CC(NC(=O)COc1ccccc1)C(=O)NCc1ccc(S(N)(=O)=O)cc1 (configuration not stated),-2.2,-0.3,1.0,-10.2,-6.1,11.6,.,.
NC(=O)NOCc1ccc(Cl)cc1Cl,12.9*,0.5,2.8,1.5,-0.2,-5.7,-6.6,-3.9
C=CCn1c(-c2csc(-c3ccc(Cl)cc3)n2)n[nH]c1=S,9.8*,0.1,7.7,-15.8,4.2,8.3,-11.2,-9.9
N#C/C(=C\c1ccccc1)C(=O)NNS(=O)(=O)c1cccc([N+](=O)[O-])c1,11.0*,-0.3,0.7,-4.5,-3.1,5.9,2.3,5.6
COC(=O)[C@H]1C[C@@]2(N3CCCCC3)c3ccccc3N[C@H]2N1S(=O)(=O)c1ccc(C)cc1,2.1,0.1,-3.6,.,5.6,0.7,.,.
COC(=O)C[C@H]1CC[C@H]2[C@H](COc3ccc(NC(=O)Nc4ccccc4F)cc3C(=O)N2C)O1,-0.4,0.7,2.4,.,-4.2,2.9,.,.
Cc1ccc(CNCC(O)(c2ccccc2)c2ccccc2)cc1,10.2*,0.1,1.1,2.7,-7.4,1.8,1.6,0.8
Cc1cccc(C)c1-n1nnnc1C1c2ccccc2OCC(=O)N1Cc1ccc(F)cc1 (configuration not stated),5.1,-0.9,0.5,.,-5.4,6.8,.,.
COC/C=C/C1=CC2=CC(=O)C(C)(OC(=O)c3cnc4ccccc4n3)C(=O)C2=CN1CCCCO (configuration not stated),-8.4,0.9,-9.7,14.6,4.0,8.4,.,.
O=C(CN1C(=O)c2ccccc2C1=O)N1CCN(S(=O)(=O)c2ccccc2)CC1,-1.5,-0.7,-7.5,10.9,-2.6,6.0,.,.
COc1ccc(CCN2CC(C(=O)N(C)CC(=O)Nc3ccc(F)c(F)c3F)CC2=O)cc1OC (configuration not stated),11.1*,-0.1,-0.9,2.6,-1.8,-2.3,-3.8,-0.9
Cc1ccc(NC(=O)C2CCCN(S(=O)(=O)c3ccc4c(c3)oc(=O)n4C)C2)nc1 (configuration not stated),9.8*,-0.4,4.6,7.3,-1.9,-0.1,-4.6,-1.6
O=C(/C=C(/c1ccc(Cl)cc1)n1cncn1)c1ccccc1,7.0,0.0,11.2*,-4.4,-2.1,2.9,-4.3,0.2
CC1=C(C(=O)OCc2ccccc2)C(c2ccccc2OS(=O)(=O)c2ccc([N+](=O)[O-])cc2)NC(=O)N1CCCC(=O)O (configuration not stated),-1.1,0.3,1.5,-0.2,3.0,-9.0,.,.
Oc1ccc(N=Nc2c(O)ccc3ccccc23)cc1,0.1,0.2,-1.0,-19.1,-0.9,2.0,.,.
COc1cccc(NC(=O)Nc2ccc(Br)cn2)c1,1.3,0.6,-4.1,8.6,12.4,0.8,.,.
COC(=O)[C@]12C[C@H](CC(=O)NCc3ccc(C)o3)C(=O)N(Cc3cccc4ccccc34)C1=C[C@H](C(C)C)O[C@@H]2C1CC1,5.5,-0.1,1.4,.,-7.2,4.0,.,.
Cc1cc(=O)c2n(Cc3ccccc3Cl)nc[n+]2[nH]1,14.2*,-0.4,0.7,0.1,-7.0,1.1,-2.6,-0.9
Nc1cc(Cl)ccc1Oc1ccc2ccccc2c1,13.8*,0.3,-4.7,-4.0,-11.5,-5.7,-1.9,-4.8
CC[C@@H](CCC=C(C)C)C(=O)N(Cc1ccccc1)c1ccccc1,0.3,0.1,1.2,-3.2,3.3,0.3,.,.
SMILES,PLCg1 inh,proKLK7 act,PLC-beta3 inh,CendR NRP1 mod,DDE Tn7 FP inh,DDE Tn6 FP inh,PLCg1 ctr,PLCbeta3 conf
Cc1nc2cc(Cl)c(Cl)cc2n1CCCO,0.3,0.1,-6.4,-8.2,2.2,-5.4,.,.
COC(=O)[C@]12C[C@H](CC(=O)NCCc3ccccc3OC)C(=O)N(Cc3cccc4ccccc34)C1=C[C@H](C(C)(C)C)O[C@@H]2C,5.4,-0.6,-0.1,.,-9.6,-4.4,.,.
CC(/C=C/c1cccc([N+](=O)[O-])c1)=N\NC(=O)c1ccncc1,13.1*,-0.5,0.9,3.4,3.9,-0.8,2.7,3.7
CCCC#Cc1ccc(CC[C@H]2O[C@H]3CC[C@@H](CO)O[C@H]3C[C@H]2NC(=O)CN2CCOCC2)cc1,0.8,0.5,0.9,.,-1.3,-0.4,.,.
Cc1cc(C)nc(SCc2nnc(SCC(=O)Nc3c(C)cccc3C)o2)n1,11.5*,-0.7,8.1,11.0,-3.2,0.5,-5.8,-2.4
CCOc1ccc(N=c2oc3cc(O)ccc3cc2C(=O)NCC2CCCO2)cc1 (configuration not stated),-153.5,5.8,-222.0,-4.0,3.7,2.5,.,.
CCN(CC)C(=O)CSc1nc2ccccc2c(=O)n1-c1cccc(OC)c1,10.4*,0.1,3.9,8.9,-4.7,-3.8,-8.2,-3.0
O=C(c1cc2cccc([N+](=O)[O-])c2oc1=O)N1CCOCC1,12.3*,-0.6,-4.6,-8.7,7.5,-1.5,-5.6,-0.3
O=C(Nc1ccc(OC(F)(F)F)cc1)Nc1c(-c2ccc(C(F)(F)F)cc2)nc2ncccn12,-4.7,0.7,-10.8,.,0.2,2.0,.,.
CC[C@]12c3[nH]c4ccc(Cl)cc4c3CCN1C(=O)[C@@H](CC(=O)NCCN1CCOCC1)C[C@@H]2C(=O)N1CCN(C(=O)c2ccco2)CC1,12.6*,0.0,9.9,-0.1,-1.7,-6.4,-7.6,-1.9
CCC1C(=O)N(C)CCc2ccccc21 (configuration not stated),12.0*,-0.1,4.3,7.6,7.2,2.7,4.9,-1.9
Cc1ccc(CNC(=O)OC(C)(C)C)c(/C=C/S(=O)(=O)NCc2ccc(F)cc2)c1,3.9,-0.2,3.0,.,-0.8,-3.8,.,.
COC(=O)C1CCN(C(=O)COC(=O)c2cc(-c3ccccc3)nc3ccc(OC)cc23)CC1,.,.,.,-5.8,.,.,.,.
Cc1ccc(OCC(C)CN2CCC(C(O)(c3ccccc3)c3ccccc3)CC2)cc1 (configuration not stated),3.8,0.4,-0.3,.,-3.7,0.2,.,.
O=C(NCc1ccccc1)c1onc(CSc2ccc(F)c(F)c2)c1C(=O)NCc1ccccc1,1.5,0.5,11.3*,9.0,-3.2,3.0,1.5,-1.0

# Screening results deposited in PubChem by several laboratories.
